Experimental data reported in ChEMBL document CHEMBL1139495, “Retro hydrazino-azapeptoids as peptidomimetics of proteasome inhibitors” (J Med Chem, 2005).
Where a SMILES comes first, the peptide text is derived from it. [ ]: non-standard residue; d: D form. Nle = CCCC[C@H](N)C(=O)O

Assays:
L1210 = test: Inhibitory concentration of the compound was determined against L1210 cells; format: functional, cell-based; conditions: Mus musculus
Procedure, shortened: (§1)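 MTT read-out on cultured cells (murine leukemia L1210, melanoma B16, normal melanocyte Mel-A), scoring growth inhibition as either a cytostatic or a cytotoxic effect.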

B16 = test: Inhibitory concentration of the compound was determined against melanoma B16 cells; format: functional, cell-based; conditions: Mus musculus; procedure, shortened: as §1
Mel-A (Mus musculus) = test: Inhibitory concentration of the compound was determined against melanocyte Mel-A cells
Proteasome [1] = test: Inhibitory concentration against 20S proteasome chymotrypsin-like activity; format: subcellular
Cathepsin B = Cathepsin B (Homo sapiens, UniProt P07858); test: (§2) Inhibitory concentration against Cathepsin B activity; format: functional
[2] = target: T1, Calpain-1 catalytic subunit (Homo sapiens, UniProt P07384); test: Inhibitory concentration against Calpain I activity
T1 sequence (P07384 whole entry): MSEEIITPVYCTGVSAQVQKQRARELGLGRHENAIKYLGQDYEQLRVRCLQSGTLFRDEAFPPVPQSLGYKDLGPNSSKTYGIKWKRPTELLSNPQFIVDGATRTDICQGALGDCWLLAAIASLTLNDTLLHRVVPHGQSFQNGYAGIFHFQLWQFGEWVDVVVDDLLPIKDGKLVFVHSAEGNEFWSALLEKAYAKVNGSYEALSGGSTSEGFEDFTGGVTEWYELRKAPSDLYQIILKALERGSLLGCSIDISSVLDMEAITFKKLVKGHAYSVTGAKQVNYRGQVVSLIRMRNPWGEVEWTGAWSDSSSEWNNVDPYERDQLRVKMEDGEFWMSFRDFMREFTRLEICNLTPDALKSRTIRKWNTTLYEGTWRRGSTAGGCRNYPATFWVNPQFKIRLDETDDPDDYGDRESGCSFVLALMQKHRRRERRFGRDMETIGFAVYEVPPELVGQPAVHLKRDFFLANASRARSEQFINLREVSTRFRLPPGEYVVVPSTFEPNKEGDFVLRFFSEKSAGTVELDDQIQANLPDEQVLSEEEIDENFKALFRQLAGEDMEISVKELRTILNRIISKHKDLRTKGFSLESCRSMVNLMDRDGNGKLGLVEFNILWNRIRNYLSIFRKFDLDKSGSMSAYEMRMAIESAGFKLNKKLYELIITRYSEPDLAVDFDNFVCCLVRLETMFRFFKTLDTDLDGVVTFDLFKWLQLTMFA

[3] = as §2
Proteasome [4] = test: Inhibitory effect on 20S proteasome chymotrypsin-like activity; format: subcellular
[5] = Inhibitory concentration against peptidyl-glutamyl peptide hydrolase activity

**Q.** With CC(C)CN(NC(=O)OCc1ccccc1)C(=O)CN(Cc1ccccc1)/N=C/c1ccccc1B(O)O as the molecule, how does the IC50 (L1210) read?
**A.** Its IC50 is 27.9 µM.

**Q.** And the IC50 (B16)?
**A.** Its IC50 is 65.5 µM.

**Q.** What about the IC50 (Mel-A (Mus musculus)) of the same molecule?
**A.** The IC50 was 45.1 µM.

**Q.** What about the IC50 (Proteasome [1]) of the same molecule?
**A.** The IC50 was greater than 1 mM.

**Q.** Which IC50 (L1210) does the source give for CC(C)CN(CC(=O)N(Cc1ccccc1)NC(=O)OCc1ccccc1)/N=C/c1ccccc1B(O)O here?
**A.** The IC50 was 18.4 µM.

**Q.** What about the IC50 (B16) of the same molecule?
**A.** Its IC50 is 33.5 µM.

**Q.** And the IC50 (Mel-A (Mus musculus))?
**A.** The IC50 was 25.1 µM.

**Q.** And the IC50 (Proteasome [1])?
**A.** Its IC50 is greater than 1 mM.

**Q.** For CC(C)CN(NC(=O)CN(Cc1ccccc1)/N=C/c1cccc(B(O)O)c1)c1cnccn1, which IC50 (L1210) is on record?
**A.** The IC50 was greater than 80 µM.

**Q.** What about the IC50 (B16) of the same molecule?
**A.** The IC50 was greater than 80 µM.

**Q.** And the IC50 (Mel-A (Mus musculus))?
**A.** Its IC50 is 16.3 µM.

**Q.** And the IC50 (Proteasome [1])?
**A.** Its IC50 is 0.5 mM.

**Q.** What does the source list for CC(C)CN(CC(=O)N(Cc1ccccc1)NC(=O)OCc1ccccc1)/N=C/c1cccc(B(O)O)c1?
**A.** IC50 (L1210): 16.9 µM; IC50 (B16): 20.5 µM; IC50 (Mel-A (Mus musculus)): 19.9 µM; IC50 (Proteasome [1]): > 1 mM

**Q.** For CC(C)CN(CC(=O)N(CC(C)C)NC(=O)OCc1ccccc1)NC(=O)CBr, which IC50 (L1210) is on record?
**A.** Its IC50 is 6.5 µM.

**Q.** And the IC50 (B16)?
**A.** The IC50 was 1.3 µM.

**Q.** And the IC50 (Mel-A (Mus musculus))?
**A.** Its IC50 is 3.3 µM.

**Q.** And the IC50 (Proteasome [1])?
**A.** Its IC50 is greater than 1 mM.

**Q.** For CC(C)CN(CC(=O)N(Cc1cccnc1)NC(=O)OCc1ccccc1)/N=C/c1cccc(B(O)O)c1, which IC50 (L1210) is on record?
**A.** Its IC50 is 41.6 µM.

**Q.** And the IC50 (B16)?
**A.** The IC50 was 21.1 µM.

**Q.** What about the IC50 (Mel-A (Mus musculus)) of the same molecule?
**A.** The IC50 was 40.3 µM.

**Q.** And the IC50 (Proteasome [1])?
**A.** The IC50 was 0.35 mM.

**Q.** Which IC50 (L1210) does the source give for CC(C)CN(CC(=O)N(CC(C)C)NC(=O)OCc1ccccc1)NC(=O)CNNC(=O)CBr here?
**A.** The IC50 was 7.6 µM.

**Q.** And the IC50 (B16)?
**A.** The IC50 was 2.5 µM.

**Q.** And the IC50 (Mel-A (Mus musculus))?
**A.** The IC50 was 2.3 µM.

**Q.** And the IC50 (Proteasome [1])?
**A.** Its IC50 is greater than 1 mM.

**Q.** Which IC50 (L1210) does the source give for CC(C)CN(NC(=O)OCc1ccccc1)C(=O)CN(Cc1ccccc1)/N=C/c1cccc(B(O)O)c1 here?
**A.** The IC50 was 16.2 µM.

**Q.** And the IC50 (Cathepsin B)?
**A.** The IC50 was greater than 1 mM.

**Q.** And the IC50 (B16)?
**A.** The IC50 was 20.4 µM.

**Q.** And the IC50 [2]?
**A.** Its IC50 is greater than 1000 µM.

**Q.** What about the IC50 (Mel-A (Mus musculus)) of the same molecule?
**A.** Its IC50 is 18.4 µM.

**Q.** And the IC50 (Proteasome [1])?
**A.** Its IC50 is 0.053 mM.

**Q.** Which IC50 (L1210) does the source give for CC(C)CN(NC(=O)CN(Cc1ccccc1)NC(=O)CBr)C(=O)OCc1ccccc1 here?
**A.** The IC50 was 0.6 µM.

**Q.** And the IC50 (B16)?
**A.** The IC50 was 0.7 µM.

**Q.** What about the IC50 (Proteasome [1]) of the same molecule?
**A.** Its IC50 is greater than 1 mM.

**Q.** What does the source list for CC(C)CN(NC(=O)OCc1ccccc1)C(=O)CN(Cc1cccnc1)/N=C/c1cccc(B(O)O)c1?
**A.** IC50 (L1210): 75 µM; IC50 (B16): 74.9 µM; IC50 (Mel-A (Mus musculus)): 60.9 µM; IC50 (Proteasome [1]): > 1 mM

**Q.** For CC(C)CN(CC(=O)NN(Cc1ccccc1)c1cnccn1)/N=C/c1cccc(B(O)O)c1, which IC50 (L1210) is on record?
**A.** The IC50 was greater than 80 µM.

**Q.** What about the IC50 (B16) of the same molecule?
**A.** Its IC50 is greater than 80 µM.

**Q.** What about the IC50 (Mel-A (Mus musculus)) of the same molecule?
**A.** The IC50 was 33.7 µM.

**Q.** And the IC50 (Proteasome [1])?
**A.** The IC50 was greater than 1 mM.

**Q.** Which IC50 (L1210) does the source give for CC(C)CN(NC(=O)OCc1ccccc1)C(=O)CN(Cc1ccccc1)NC(=O)CBr here?
**A.** The IC50 was 1.3 µM.

**Q.** And the IC50 (B16)?
**A.** Its IC50 is 1.4 µM.

**Q.** And the IC50 (Mel-A (Mus musculus))?
**A.** The IC50 was 1.8 µM.

**Q.** And the IC50 (Proteasome [1])?
**A.** The IC50 was greater than 1 mM.

**Q.** Which results are given for CC(C)CN(NC(=O)OCc1ccccc1)C(=O)CN(Cc1ccccc1)/N=C/c1ccc(B(O)O)cc1?
**A.** IC50 (L1210): 14.7 µM; IC50 (B16): 32.6 µM; IC50 (Mel-A (Mus musculus)): 39.3 µM; IC50 (Proteasome [1]): > 1 mM

**Q.** What does the source list for CC(C)CN(CC(=O)N(CC(C)C)NC(=O)OCc1ccccc1)/N=C/c1cccc(B(O)O)c1?
**A.** IC50 (L1210): 21.2 µM; IC50 (B16): 53.9 µM; IC50 (Proteasome [1]): 0.091 mM

**Q.** What does the source list for CC(C)CN(CC(=O)N(CC(C)C)NCC(=O)OCc1ccccc1)NC(=O)CBr?
**A.** IC50 (L1210): 5 µM; IC50 (B16): 2.2 µM; IC50 (Mel-A (Mus musculus)): 4.5 µM; IC50 (Proteasome [1]): > 1 mM

**Q.** What does the source list for CC(C)CN(NC(=O)OCc1ccccc1)C(=O)CN(Cc1ccccc1)NCc1cccc(Br)c1?
**A.** IC50 (L1210): 30 µM; IC50 (B16): > 80 µM; IC50 (Proteasome [1]): > 1 mM

**Q.** For CC(C)CN(CC(=O)NN(Cc1ccccc1)c1cnccn1)NC(=O)CBr, which IC50 (L1210) is on record?
**A.** The IC50 was 24.1 µM.

**Q.** What about the IC50 (B16) of the same molecule?
**A.** Its IC50 is 11.4 µM.

**Q.** And the IC50 (Mel-A (Mus musculus))?
**A.** The IC50 was 14.8 µM.

**Q.** What about the IC50 (Proteasome [1]) of the same molecule?
**A.** Its IC50 is greater than 1 mM.

**Q.** For CC(C)CN(CC(=O)N(CC(C)C)NC(=O)OCc1ccccc1)/N=C/c1ccccc1B(O)O, which IC50 (L1210) is on record?
**A.** The IC50 was 16.2 µM.

**Q.** What about the IC50 (Cathepsin B) of the same molecule?
**A.** Its IC50 is greater than 1 mM.

**Q.** What about the IC50 (B16) of the same molecule?
**A.** Its IC50 is 26.3 µM.

**Q.** And the IC50 [2]?
**A.** The IC50 was greater than 1000 µM.

**Q.** What about the IC50 (Mel-A (Mus musculus)) of the same molecule?
**A.** Its IC50 is 17.3 µM.

**Q.** And the IC50 (Proteasome [1])?
**A.** The IC50 was 0.05 mM.

**Q.** Which IC50 (L1210) does the source give for CCCC[C@@H](C=O)NC(=O)[C@H](CC(C)C)NC(=O)[C@H](CC(C)C)NC(C)=O (Ac-Leu-Leu-[Nle]-aldehyde) here?
**A.** The IC50 was 3 µM.

**Q.** What about the IC50 (B16) of the same molecule?
**A.** Its IC50 is 14.5 µM.

**Q.** And the IC50 [3]?
**A.** Its IC50 is 12 µM.

**Q.** What about the IC50 (Proteasome [4]) of the same molecule?
**A.** Its IC50 is 15 µM.

**Q.** And the IC50 [2]?
**A.** The IC50 was 1 µM.

**Q.** And the IC50 [5]?
**A.** The IC50 was 45 µM.
